≈ marks a conversion by molar mass, not a printed value. Where “and” joins values, the source holds several entries; their conditions need not be identical. Identical values can stand only once. Like-named read-outs stand apart in the source and are kept apart here.
Assays:
[1] = Amorphous solubility determination, ultracentrifugation; assay type: physicochemical; details: phosphate buffer with HPMCAS, pH 6.5, aqueous buffer, kinetic from dmso stock
Method in brief: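 Test compound DMSO stock added to 50 mM pH 6.5 sodium phosphate buffer with 100 μg/mL predissolved HPMCAS, keeping organic solvent below 2% (v/v). Mixture stirred 15 min to form amorphous aggregates, then spun at 35,000 rpm for 30 min. Supernatant diluted 1:1 in mobile phase and quantified by isocratic C18 HPLC at 210 nm. At least triplicate.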

[2] = Flux measurements, Franz diffusion cells; assay type: in vitro ADME
[3] = Particle size determination by dynamic light scattering; assay type: physicochemical
[4] = cited from earlier work
[5] = cited from earlier work; for glass transition temperature (Tg) / Tg, dry: dry
[6] = Wet glass transition temperature; assay type: physicochemical; details: amorphous drug equilibrated at 97% relative humidity 48 h; DSC onset
Method in brief: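 Amorphous test compound powder was freshly prepared and vacuum-dried overnight at room temperature. Then 5–10 mg in open hermetic pans was held at 97% relative humidity (saturated potassium sulfate) for 48 h. Pans sealed; DSC run 0 to 90 °C at 10 °C/min. Onset glass transition taken as wet Tg. Triplicate.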

COC(=O)N[C@H](C(=O)N[C@@H](Cc1ccccc1)[C@@H](O)CN(Cc1ccc(-c2ccccn2)cc1)NC(=O)[C@@H](NC(=O)OC)C(C)(C)C)C(C)(C)C [atazanavir]
solubility at 15 min [1]: 37.7 ± 3.2 µg/mL (≈ 53.5 µM)
transmembrane flux ([2]; donor ∼20 μg/mL, 150 rpm, no BSA, 37 °C): 0.023 ± 0.003 μg/(min·cm^2)
transmembrane flux ([2]; donor ∼20 μg/mL, 300 rpm, no BSA, 37 °C): 0.030 ± 0.003 μg/(min·cm^2)
transmembrane flux ([2]; donor ∼20 μg/mL, 500 rpm, no BSA, 37 °C): 0.041 ± 0.005 μg/(min·cm^2)
transmembrane flux ([2]; donor ∼40 μg/mL (amorphous solubility), 300 rpm, no BSA, 37 °C): 0.048 ± 0.012 μg/(min·cm^2)
transmembrane flux ([2]; donor ∼40 μg/mL, 500 rpm, no BSA, 37 °C): 0.070 ± 0.008 μg/(min·cm^2)
transmembrane flux ([2]; donor ∼40 μg/mL, 1000 rpm, no BSA, 37 °C): 0.072 ± 0.019 μg/(min·cm^2)
donor concentration at which a flux plateau was observed ([2]; stirring rates equal to or higher than 300 rpm, no BSA): about 150 μg/mL
Z-average ([3]; particles from stock 5 mg/mL, 1000 rpm, 37 °C): 193 ± 4 nm
diffusion coefficient Dp ([3]; particles from stock 5 mg/mL, 1000 rpm, 37 °C (193 nm), listed as ATZ): 3.43 ± 0.07 ×10^–8 cm^2/s
Z-average ([3]; particles from stock 20 mg/mL, 1000 rpm, 37 °C): 460 ± 23 nm
diffusion coefficient Dp ([3]; particles from stock 20 mg/mL, 1000 rpm, 37 °C (460 nm), listed as ATZ): 1.44 ± 0.07 ×10^–8 cm^2/s
pKa ([4]; basic): 4.52,[45] basic
glass transition temperature (Tg) [5]: 104 °C
Tg, wet ([5]; water saturated amorphous precipitates): 51 °C

Clc1ccccc1C(c1ccccc1)(c1ccccc1)n1ccnc1 [clotrimazole]
solubility at 15 min [1]: 7.7 ± 0.3 µg/mL (≈ 22.3 µM)
bulk concentration at which a flux plateau was observed ([2]; 150 rpm, 37 °C, 3% BSA): around 150 μg/mL
pKa ([4]; basic): 5.89,[45] basic
Tg, dry [5]: 28,[45] NA ^a °C
glass transition temperature (Tg) [5]: 28 °C

Cc1cccc(C)c1OCC(=O)N[C@@H](Cc1ccccc1)[C@@H](O)C[C@H](Cc1ccccc1)NC(=O)[C@H](C(C)C)N1CCCNC1=O [lopinavir]
solubility at 15 min [1]: 19.3 ± 2 µg/mL (≈ 30.7 µM)
Tg, wet [6]: 42 °C and 42.2 ± 1.8 °C
Z-average ([3]; particles from stock 5 mg/mL, 1000 rpm, 25 °C): 254 ± 3 nm
diffusion coefficient Dp ([3]; particles from stock 5 mg/mL, 1000 rpm, 25 °C (254 nm), listed as LPV): 1.94 ± 0.00 ×10^–8 cm^2/s
Z-average ([3]; particles from stock 12 mg/mL, 300 rpm, 25 °C): 454 ± 10 nm
diffusion coefficient Dp ([3]; particles from stock 12 mg/mL, 300 rpm, 25 °C (454 nm), listed as LPV): 1.09 ± 0.00 ×10^–8 cm^2/s
Z-average ([3]; particles from stock 20 mg/mL, 300 rpm, 25 °C): 839 ± 15 nm
diffusion coefficient Dp ([3]; particles from stock 20 mg/mL, 300 rpm, 25 °C (839 nm), listed as LPV): 0.59 ± 0.01 ×10^–8 cm^2/s
pKa ([4]; no reference printed): not dissociated at physiological pHs
pKa ([4]; no reference printed, listed as Lopinavir): not expected to dissociate within physiological pH ranges
Tg, dry [5]: 69 °C
glass transition temperature (Tg) [5]: 69 °C
